Source: ChEMBL document CHEMBL4184106, “Discovering alkylamide derivatives of bexarotene as new therapeutic agents against triple-negative breast cancer” (Bioorg Med Chem Lett, 2018)
Activity calls are given as the source filed them. No cut-off for these calls is given here.

How the values were obtained:
MCF7 [1] = test: Inhibition of mammosphere formation in human MCF7 cells assessed as ratio of C-Myc to beta actin level at 5 uM by Western blot analysis (Rvb= 1); format: functional
Procedure, shortened: (§1)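 Post-treatment cell lysates were probed by Western blot for CSC markers, with β-actin as the loading control. Band densitometry was normalized to DMSO-treated samples.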

MCF7 [2] = test: Cytotoxicity against human MCF7 cells assessed as reduction in cell viability at 5 uM by MTT assay; format: functional
MDA-MB-231 [3] = test: Cytotoxicity against human MDA-MB-231 cells assessed as reduction in cell viability at 5 uM by MTT assay; format: functional
BT-549 [4] = test: Cytotoxicity against human BT549 cells assessed as reduction in cell viability at 5 uM by MTT assay; format: functional
MCF-10A [5] = test: Cytotoxicity against human MCF10A cells assessed as reduction in cell viability at 5 uM by MTT assay; format: cell-based
MDA-MB-231 [6] = test: Cytotoxicity against human MDA-MB-231 cells assessed as reduction in cell viability by MTT assay; format: functional, cell-based
BT-549 [7] = test: Cytotoxicity against human BT549 cells assessed as reduction in cell viability by MTT assay; format: functional, cell-based
MDA-MB-231 [8] = test: Induction of apoptosis in human MDA-MB-231 cells assessed as ratio of cleaved caspase-3 to beta-actin level at 5 uM by western blot analysis (reference value: 1); format: functional
BT-549 [9] = test: Induction of apoptosis in human BT549 cells assessed as ratio of cleaved caspase-3 to beta-actin level at 5 uM by western blot analysis (reference value: 1); format: functional
MCF-10A [10] = test: Induction of apoptosis in human MCF10A cells assessed as ratio of cleaved caspase-3 to beta-actin level at 5 uM by western blot analysis (reference value: 1); format: cell-based
MCF7 [11] = test: Induction of apoptosis in human MCF7 cells assessed as ratio of cleaved caspase-3 to beta-actin level at 5 uM by western blot analysis (reference value: 1); format: functional
MDA-MB-231 [12] = test: Induction of apoptosis in human MDA-MB-231 cells assessed as ratio of cleaved caspase-8 to beta-actin level at 5 uM by western blot analysis (reference value: 1); format: functional
BT-549 [13] = test: Induction of apoptosis in human BT549 cells assessed as ratio of cleaved caspase-8 to beta-actin level at 5 uM by western blot analysis (reference value: 1); format: functional
MCF-10A [14] = test: Induction of apoptosis in human MCF10A cells assessed as ratio of cleaved caspase-8 to beta-actin level at 5 uM by western blot analysis (reference value: 1); format: cell-based
MCF7 [15] = test: Induction of apoptosis in human MCF7 cells assessed as ratio of cleaved caspase-8 to beta-actin level at 5 uM by western blot analysis (reference value: 1); format: functional
MDA-MB-231 [16] = test: Induction of apoptosis in human MDA-MB-231 cells assessed as ratio of cleaved caspase-9 to beta-actin level at 5 uM by western blot analysis (reference value: 1); format: functional
BT-549 [17] = test: Induction of apoptosis in human BT549 cells assessed as ratio of cleaved caspase-9 to beta-actin level at 5 uM by western blot analysis (reference value: 1); format: functional
MCF-10A [18] = test: Induction of apoptosis in human MCF10A cells assessed as ratio of cleaved caspase-9 to beta-actin level at 5 uM by western blot analysis (reference value: 1); format: cell-based
MCF7 [19] = test: Induction of apoptosis in human MCF7 cells assessed as ratio of cleaved caspase-9 to beta-actin level at 5 uM by western blot analysis (reference value: 1); format: functional
MDA-MB-231 [20] = test: Induction of apoptosis in nuclear fractions of human MDA-MB-231 cells assessed as ratio of cleaved PARP to beta-actin level at 10 uM by western blot analysis (reference value: 1); format: functional
MCF7 [21] = test: Inhibition of colony formation in human MCF7 cells at 5 uM supplemented with fresh medium containing compound every 3 to 4 days for 7 days by crystal violet staining based adherent cell colony-forming assay; format: functional
Procedure, shortened: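 MCF-7 cells were plated for adherent colony formation and treated for 7 days. Colonies were counted at the end of treatment and normalized to untreated samples.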

MDA-MB-231 [22] = test: Inhibition of colony formation in human MDA-MB-231 cells at 10 uM supplemented with fresh medium containing compound every 3 days for 10 days by microscopic method based soft agar colony formation assay; format: functional, cell-based
MDA-MB-231 [23] = test: Anti-migratory activity against human MDA-MB-231 cells assessed as reduction in wound closure at 5 uM up to 24 hrs by wound-healing assay; format: functional, cell-based
Procedure, shortened: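 MDA-MB-231 monolayer was scratched to make a wound gap. Cells were treated alongside a DMSO vehicle control, and migration into the gap was imaged at 24 h.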

MCF7 [24] = test: Inhibition of mammosphere formation in human MCF7 cells at 10 uM after 7 days by microscopic method; format: functional, cell-based
Procedure, shortened: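 MCF-7 cells were grown under mammosphere-forming conditions with compound. Spheres 60 μm or larger were counted for quantitation.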

MCF7 [25] = test: Inhibition of mammosphere formation in human MCF7 cells assessed as ratio of KLF4 to beta actin level at 5 uM by Western blot analysis (Rvb= 1); format: functional; procedure, shortened: as §1
MCF7 [26] = test: Inhibition of mammosphere formation in human MCF7 cells assessed as ratio of Nanog to beta actin level at 5 uM by Western blot analysis (Rvb= 1); format: functional; procedure, shortened: as §1
MCF7 [27] = test: Inhibition of mammosphere formation in human MCF7 cells assessed as ratio of Oct4A to beta actin level at 5 uM by Western blot analysis (Rvb= 1); format: functional; procedure, shortened: as §1
MCF7 [28] = test: Inhibition of mammosphere formation in human MCF7 cells assessed as ratio of Sox2 to beta actin level at 5 uM by Western blot analysis (Rvb= 1); format: functional; procedure, shortened: as §1
MDA-MB-231 [29] = test: Inhibition of mammosphere formation in human MDA-MB-231 cells assessed as ratio of C-Myc to beta actin level at 5 uM by Western blot analysis (Rvb= 1); format: functional; procedure, shortened: as §1
MDA-MB-231 [30] = test: Inhibition of mammosphere formation in human MDA-MB-231 cells assessed as ratio of KLF4 to beta actin level at 5 uM by Western blot analysis (Rvb= 1); format: functional; procedure, shortened: as §1
BT-549 [31] = test: Inhibition of mammosphere formation in human BT549 cells assessed as ratio of C-Myc to beta actin level at 5 uM by Western blot analysis (Rvb= 1); format: functional
BT-549 [32] = test: Inhibition of mammosphere formation in human BT549 cells assessed as ratio of KLF4 to beta actin level at 5 uM by Western blot analysis (Rvb= 1); format: functional
MDA-MB-231 [33] = test: Effect on epithelial-mesenchymal transition in human MDA-MB-231 cells assessed as ratio of E-cadherin to beta-actin level at 5 uM by Western blot analysis (reference value: 1); format: functional
MDA-MB-231 [34] = test: Effect on epithelial-mesenchymal transition in human MDA-MB-231 cells assessed as ratio of vimentin to beta-actin level at 5 uM by Western blot analysis (reference value: 1); format: functional
MDA-MB-231 [35] = test: Effect on epithelial-mesenchymal transition in human MDA-MB-231 cells assessed as ratio of slug to beta-actin level at 5 uM by Western blot analysis (reference value: 1); format: functional
BT-549 [36] = test: Effect on epithelial-mesenchymal transition in human BT549 cells assessed as ratio of E-cadherin to beta-actin level at 5 uM by Western blot analysis (reference value: 1); format: functional
BT-549 [37] = test: Effect on epithelial-mesenchymal transition in human BT549 cells assessed as ratio of vimentin to beta-actin level at 5 uM by Western blot analysis (reference value: 1); format: functional
BT-549 [38] = test: Effect on epithelial-mesenchymal transition in human BT549 cells assessed as ratio of slug to beta-actin level at 5 uM by Western blot analysis (reference value: 1); format: functional
MDA-MB-231 [39] = test: Effect on beta-catenin translocation in cytosolic fraction of human MDA-MB-231 cells assessed as ratio of beta-catenin to beta-actin level at 10 uM by Western blot analysis (reference value: 1); format: functional
MDA-MB-231 [40] = test: Effect on beta-catenin translocation in nuclear fraction of human MDA-MB-231 cells assessed as ratio of beta-catenin to beta-actin level at 10 uM by Western blot analysis (reference value: 1); format: functional
MDA-MB-231 [41] = test: Induction of apoptosis in nuclear fractions of human MDA-MB-231 cells assessed as ratio of PARP to beta-actin level at 10 uM by western blot analysis (reference value: 1); format: functional
BT-549 [42] = test: Effect on beta-catenin translocation in cytosolic fraction of human BT549 cells assessed as ratio of beta-catenin to beta-actin level at 10 uM by Western blot analysis (reference value: 1); format: functional
BT-549 [43] = test: Effect on beta-catenin translocation in nuclear fraction of human BT549 cells assessed as ratio of beta-catenin to beta-actin level at 10 uM by Western blot analysis (reference value: 1); format: functional
BT-549 [44] = test: Induction of apoptosis in nuclear fractions of human BT549 cells assessed as ratio of PARP to beta-actin level at 10 uM by western blot analysis (reference value: 1); format: functional
BT-549 [45] = test: Induction of apoptosis in nuclear fractions of human BT549 cells assessed as ratio of cleaved PARP to beta-actin level at 5 uM by western blot analysis (reference value: 1)

With `C=C(c1ccc(C(=O)O)cc1)c1cc2c(cc1C)C(C)(C)CCC2(C)C` [BEXAROTENE] the Ratio (MCF7 [1]) was 1, the Activity (MCF7 [2]) was “inactive” and the Activity (MDA-MB-231 [3]) was “inactive”. For the same compound, the Activity (BT-549 [4]) was “inactive”, the Activity (MCF-10A [5]) was “Non-Toxic” and the EC50 (MDA-MB-231 [6]) was over 56 µM. It also gave an EC50 (BT-549 [7]) of over 56 µM, a Ratio (MDA-MB-231 [8]) of 2.7 and a Ratio (BT-549 [9]) of 1.1. It also gave a Ratio (MCF-10A [10]) of 0.95, a Ratio (MCF7 [11]) of 0.9 and a Ratio (MDA-MB-231 [12]) of 3.4. The Ratio (BT-549 [13]) was 1.1, the Ratio (MCF-10A [14]) was 1 and the Ratio (MCF7 [15]) was 1. The Ratio (MDA-MB-231 [16]) was 3.2, the Ratio (BT-549 [17]) was 1.3 and the Ratio (MCF-10A [18]) was 1.1. For the same compound, the Ratio (MCF7 [19]) was 1.2, the Ratio (MDA-MB-231 [20]) was 1.6 and the inhibition (MCF7 [21]) was “inactive”. For the same compound, the inhibition (MDA-MB-231 [22]) was “inactive”, the Activity (MDA-MB-231 [23]) was “inactive” and the inhibition (MCF7 [24]) was “inactive”. It also gave a Ratio (MCF7 [25]) of 1, a Ratio (MCF7 [26]) of 1 and a Ratio (MCF7 [27]) of 1.2. It also gave a Ratio (MCF7 [28]) of 0.8, a Ratio (MDA-MB-231 [29]) of 1.2 and a Ratio (MDA-MB-231 [30]) of 1.3. The Ratio (BT-549 [31]) was 1.4, the Ratio (BT-549 [32]) was 1.2 and the Ratio (MDA-MB-231 [33]) was 10.8. It also gave a Ratio (MDA-MB-231 [34]) of 0.4, a Ratio (MDA-MB-231 [35]) of 1 and a Ratio (BT-549 [36]) of 9.2. It also gave a Ratio (BT-549 [37]) of 0.9, a Ratio (BT-549 [38]) of 1.3 and a Ratio (MDA-MB-231 [39]) of 2.4. It also gave a Ratio (MDA-MB-231 [40]) of 1.8, a Ratio (MDA-MB-231 [41]) of 0.9 and a Ratio (BT-549 [42]) of 2.2. The Ratio (BT-549 [43]) was 0.7, the Ratio (BT-549 [44]) was 1.8 and the Ratio (BT-549 [45]) was 1.7.
